Screens as filed in PubChem.
PLC-gamma1 inh – blocks human PLC-gamma1 enzyme activity. P19174. hit rate 0.84% among 370,000. AID 720700. purified PLC-gamma1, fluorogenic substrate, fluorescence. inhibition, % at 12.2 µM; in the data active = inhibition above about 9.5%
PLC-beta3 inh – blocks human PLC-beta3 enzyme activity; Q01970; Purified PLC-beta3, fluorogenic substrate, fluorescence; inhibition, % at 12.2 µM; hit rate 0.18% among 370,000; AID 720704
TbMetRS inhib – blocks T. brucei methionyl-tRNA synthetase activity. purified T. brucei MetRS, ATP depletion, Kinase-Glo luminescence. inhibition, % at 11.9 µM. hit rate 0.4% among 360,000. AID 624268;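 active = inhibition above a per-plate cutoff of the control wells' mean inhibition plus 3 SD, cut at about 5.5% in these data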
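Dosing: 11.9 µM single point; system: parasite MetRS enzyme; technique: luminescence of leftover ATP; times: 15 min enzyme-compound preincubation, 2 h reaction, 10 min detection, 25 °C; replicates: each compound tested once; read-out basis: percent inhibition relative to median high and low control wells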
HGIII-sPLA2 inh – Blocks human group III sPLA2 activity | Q9NZ20 | QFRET BODIPY PC-A2 liposome hydrolysis, fluorescence | inhibition, % at 12.2 µM | hit rate 0.56% among 370,000;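 active = inhibition above mean plus 3 SD of compounds lying within the high and low control bounds, cut at about 19% in these data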
Target sequence (Q9NZ20 whole entry, looked up): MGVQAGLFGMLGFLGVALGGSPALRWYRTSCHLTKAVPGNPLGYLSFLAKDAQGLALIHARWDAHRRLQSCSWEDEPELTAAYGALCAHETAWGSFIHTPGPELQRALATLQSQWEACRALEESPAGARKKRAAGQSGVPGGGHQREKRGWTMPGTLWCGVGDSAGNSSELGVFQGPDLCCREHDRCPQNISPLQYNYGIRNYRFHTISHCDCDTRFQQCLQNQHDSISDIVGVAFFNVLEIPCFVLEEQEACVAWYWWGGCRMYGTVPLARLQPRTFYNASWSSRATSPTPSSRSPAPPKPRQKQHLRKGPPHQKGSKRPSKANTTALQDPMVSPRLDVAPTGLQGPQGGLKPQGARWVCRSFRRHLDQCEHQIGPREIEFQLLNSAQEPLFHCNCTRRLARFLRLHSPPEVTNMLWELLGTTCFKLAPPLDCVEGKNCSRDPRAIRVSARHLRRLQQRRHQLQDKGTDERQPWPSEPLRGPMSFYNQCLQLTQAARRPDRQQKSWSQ
DAGLB inhibitor – blocks human DAGLB lipase activity; hit rate 0.059% among 340,000; inhibition, % at 5.17 µM; HEK293T DAGLB membrane lysate, EnzChek fluorogenic substrate; in the data active = inhibition above about 34%
Tb MetRS conf – confirmation of Trypanosoma brucei MetRS inhibitors; inhibition, % at 11.9 µM; shares compounds with TbMetRS inhib; hit rate 93% among 1,400; T. brucei MetRS enzyme, luminescence (ATP depletion); in the data active = inhibition above about 7%
Jurkat tox – counter-screen for T. brucei MetRS inhibitors: Jurkat cell cytotoxicity | inhibition, % at 8.3 µM | shares compounds with TbMetRS inhib | hit rate 12% among 1,400 | Jurkat cells viability, ATP luminescence | AID 624413; in the data active = inhibition above about 15%
TbMetRS FP orth – orthogonal test for Trypanosoma brucei MetRS inhibitors; hit rate 44% among 1,400; inhibition, % at 11.9 µM; shares compounds with TbMetRS inhib; AID 651607; purified T. brucei MetRS, fluorescence polarization; in the data active = inhibition above about 17%
PLCgamma1 ctr – counter-screen for PLC-beta3 inhibitors: inhibitors of human PLC-gamma1; shares compounds with PLC-gamma1 inh; purified PLC-gamma1, fluorogenic substrate, fluorescence; inhibition, % at 12.3 µM; hit rate 3.1% among 3,300; AID 743258; in the data active = inhibition above about 9.5%
PLCbeta3 conf – human PLC-beta3 inhibition, confirmation; shares compounds with PLC-gamma1 inh; purified PLC-beta3, fluorogenic substrate fluorescence; inhibition, % at 12.3 µM; hit rate 1% among 3,300; AID 743261
hGIII sPLA2 conf – human GIII-sPLA2 inhibition, confirmation. shares compounds with HGIII-sPLA2 inh. recombinant hGIII-sPLA2, BODIPY PC-A2 QFRET fluorescence. inhibition, % at 12.2 µM. hit rate 34% among 2,000. AID 743280;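 active = mean inhibition across triplicates above the hit cutoff set in the earlier primary screen, cut at about 19% in these data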
535nm interf – 535nm fluorescence interference, HGIII-sPLA2 counter-screen | shares compounds with HGIII-sPLA2 inh | BODIPY FL product fluorescence interference, QFRET | inhibition, % at 12.2 µM | hit rate 8.5% among 2,000;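 active = average inhibition above the solvent-only control mean plus 3 SD, cut at about 6% in these data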
BODIPY interf DR – 535nm optical interference dose response, HGIII-sPLA2 counter-screen. shares compounds with HGIII-sPLA2 inh. BODIPY FL product fluorescence interference, cell-free. IC50, µM. 240 tested, under 10 active. AID 743455;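 active = IC50 at or below 10 µM; inactive = IC50 above 10 µM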
Each line names hits and unclear results; the compound was inactive in the other large screens (follow-up assays come after a bar, where shown). A selection: hits, their analogues and other compounds. The true share with any hit is near 1.9%. Rule as the data show it, unless noted: active = inhibition above about 11%; inactive = the rest.

CN(C)c1ccc(NC(=O)Cn2cc3c(n2)CCCC3)cc1	TbMetRS inhib 15.9, HGIII-sPLA2 inh 21.4 | Tb MetRS conf 15.8 | Jurkat tox 20.6 | TbMetRS FP orth inactive | hGIII sPLA2 conf inactive | 535nm interf inactive
CCCCCCOC(=O)C[N+](C)(C)CCOC1CC2CCC1(C)C2(C)C (stereo not given)	none
O=C(NCCc1ccccc1Cl)[C@@H]1CCCN1C(=O)[C@@H](NC(=O)N1CCOCC1)C1CCCCC1	none (no result: TbMetRS inhib, DAGLB inhibitor)
Clc1ccc(-c2nnc(SCc3nc4ccccc4[nH]3)o2)c(Cl)c1	TbMetRS inhib 78 | Tb MetRS conf 101 | Jurkat tox inactive | TbMetRS FP orth 90
Cc1cccc(C(=O)NCc2ccco2)c1	none
Clc1ccc(CCNc2ncnc3nc[nH]c23)cc1	TbMetRS inhib 11 | Tb MetRS conf 17 | Jurkat tox 27 | TbMetRS FP orth inactive
NC(Cc1ccc(Cl)cc1)c1csc(NC(=O)Nc2ccccc2)n1 (stereo not given)	TbMetRS inhib 60.6 (no result: DAGLB inhibitor) | Tb MetRS conf 86.9 | Jurkat tox inactive | TbMetRS FP orth 85.3
COc1ccc(Br)cc1CSC(=N)N	TbMetRS inhib 11.1, HGIII-sPLA2 inh 32.9 | Tb MetRS conf inactive | Jurkat tox inactive | TbMetRS FP orth inactive | hGIII sPLA2 conf inactive | 535nm interf inactive
N=c1n(Cc2ccccc2)c2ccccc2n1CC(O)COc1ccc(Cl)cc1Cl (stereo not given)	PLC-gamma1 inh 12.2, TbMetRS inhib 10.3 | Tb MetRS conf 18.5 | Jurkat tox 76.7 | TbMetRS FP orth inactive | PLCgamma1 ctr inactive | PLCbeta3 conf inactive
COc1ccc([C@H]2OC(=O)C[C@H]2C(=O)N2CCCCC2)cc1OC	none (no result: TbMetRS inhib, DAGLB inhibitor)
O=C(NNC(=S)Nc1ccc(F)cc1)C1CC1c1ccc(Cl)cc1 (stereo not given)	TbMetRS inhib 48.0, HGIII-sPLA2 inh 20.1 | Tb MetRS conf 66.3 | Jurkat tox inactive | TbMetRS FP orth 41.2 | hGIII sPLA2 conf 35.1 | 535nm interf inactive | BODIPY interf DR inactive
O=C(CNc1cc(S(=O)(=O)N2CCOCC2)ccc1NCC1CCCO1)Nc1cccc(F)c1 (stereo not given)	TbMetRS inhib 14.3 | Tb MetRS conf 9.1 | Jurkat tox inactive | TbMetRS FP orth inactive
COC(=O)c1cc2c(c3c4cc(F)ccc4n(S(=O)(=O)c4cccc(C)c4)c13)C(=O)N(Cc1ccccc1OC)C2	none (no result: TbMetRS inhib, DAGLB inhibitor)
O=C(CNC(=O)c1ccc(Cl)cc1Cl)Nc1ccc(F)cc1	TbMetRS inhib 10 | Tb MetRS conf 27 | Jurkat tox inactive | TbMetRS FP orth inactive
Clc1ccc(OCCCN2CCCCC2)c(Br)c1	TbMetRS inhib 17.1, HGIII-sPLA2 inh 21.9 | Tb MetRS conf 28.3 | Jurkat tox inactive | TbMetRS FP orth inactive | hGIII sPLA2 conf inactive | 535nm interf inactive
COc1ccccc1NC(=O)Nc1nc(C(N)Cc2ccc(Cl)cc2)cs1 (stereo not given)	none (no result: DAGLB inhibitor)
O=C1c2ccccc2/C(=C\c2ccc(O[C@@H]3CCCCO3)cc2)N1c1ccccc1	none (no result: TbMetRS inhib, DAGLB inhibitor)
O=C(O)c1ccc(Nc2nc3ccc(Cl)cc3[nH]2)cc1	TbMetRS inhib 11 | Tb MetRS conf 44 | Jurkat tox inactive | TbMetRS FP orth inactive
COc1cc(/C=C/C(=O)N(C)CC(=O)Nc2ccccc2SC)cc(OC)c1OC	none
c1ccc2c(CCNc3ncnc4nc[nH]c34)cccc2c1	TbMetRS inhib 43 | Tb MetRS conf 58 | Jurkat tox inactive | TbMetRS FP orth 35
O=C(C/C=N\OCc1ccc([N+](=O)[O-])cc1)Nc1ccccc1	TbMetRS inhib 13 | Tb MetRS conf 31 | Jurkat tox inactive | TbMetRS FP orth inactive
CCC[C@H]1CN(Cc2cccnc2)C(=O)[C@@H]1CC(=O)Nc1ccc(Br)cc1	TbMetRS inhib 72 | Tb MetRS conf 87 | Jurkat tox inactive | TbMetRS FP orth 61
Cc1ccc(Nc2nnc(SCC(=O)Nc3ccc(S(=O)(=O)N4CCOCC4)cc3)s2)cc1	TbMetRS inhib 8.5 | Tb MetRS conf 14.9 | Jurkat tox inactive | TbMetRS FP orth inactive
CCOc1ccc(S(=O)(=O)Nc2cc(Cl)ccc2O)cc1	PLC-gamma1 inh 13.2, TbMetRS inhib 16.5 | Tb MetRS conf 33.4 | Jurkat tox inactive | TbMetRS FP orth inactive | PLCgamma1 ctr inactive | PLCbeta3 conf inactive
COCCCn1c(Cc2csc(Nc3ccccc3)n2)nnc1SCC(N)=O	none
Cc1[nH]c2ccccc2c1C(=O)C(=O)N1CCN(c2ccccc2F)CC1	PLC-gamma1 inh 14.7, TbMetRS inhib 7.2 | Tb MetRS conf 19.9 | Jurkat tox inactive | TbMetRS FP orth inactive | PLCgamma1 ctr inactive | PLCbeta3 conf inactive
Cc1ccc2cc(CCNC(=O)C3CCCCC3)c(=O)[nH]c2c1C	none
CCN(C)C(=O)CN1C(=O)C2CCCCN2C(=O)c2ccccc21 (stereo not given)	none (no result: TbMetRS inhib, DAGLB inhibitor)
CC1CCCC(NC(=O)COc2ncnc3ccccc23)C1C (stereo not given)	none
Cc1ccccc1CS(=O)(=O)Cc1ccc(C(=O)Nc2ccc(F)cc2)o1	none (no result: TbMetRS inhib, DAGLB inhibitor)
COC1CCN(C(=O)c2cc(COc3ccc(-n4cncn4)cc3)on2)CC1	none
Cn1cc(S(=O)(=O)NC[C@H]2O[C@@H](n3cnc4c(N)ncnc43)[C@H](O)[C@@H]2O)cn1	none
Cc1cc([N+](=O)[O-])nn1CC(=O)N/N=C/c1ccccc1F	none
CC(=O)Nc1ccc(NC(=O)C2CCN(c3c(Cc4ccccc4)c(C)nc4ncnn34)CC2)cc1	none
